ChEMBL document CHEMBL4152188, “Design, synthesis and biological evaluation of C(4) substituted monobactams as antibacterial agents against multidrug-resistant Gram-negative bacteria” (Eur J Med Chem, 2018)
≈ marks a conversion by molar mass, not a printed value.

What was measured:
Format in all cases: functional
Escherichia coli [1] = experiment: Antibacterial activity against Escherichia coli isolate 210737 after 18 hrs in presence of BPL by CLSI broth microdilution method; details: isolate 210737, 18 h
Procedure, shortened: (§1)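 CLSI broth microdilution against clinical isolates (ESBL E. coli, KPC-2 MDR K. pneumoniae, IMP-4 MDR P. aeruginosa; five per species). Iron limitation: Mueller-Hinton broth supplemented with 16 mg/liter 2,2'-bipyridyl to complex iron and induce iron uptake systems. Read-out: MIC.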

Escherichia coli [2] = experiment: Antibacterial activity against extended-spectrum beta-lactamase producing Escherichia coli isolate 208687 after 18 hrs by CLSI broth microdilution method; details: isolate 208687, 18 h
Pseudomonas aeruginosa [3] = experiment: Antibacterial activity against IMP-4 producing Pseudomonas aeruginosa isolate 207272 after 18 hrs by CLSI broth microdilution method; details: isolate 207272, 18 h
Klebsiella pneumoniae [4] = experiment: Antibacterial activity against KPC-2 producing Klebsiella pneumoniae isolate 212232 after 18 hrs in presence of BPL by CLSI broth microdilution method; details: isolate 212232, 18 h; procedure, shortened: as §1
Klebsiella pneumoniae [5] = experiment: Selectivity index, ratio of MIC for against KPC-2 producing Klebsiella pneumoniae isolate 212423 to MIC for against KPC-2 producing Klebsiella pneumoniae isolate 212423 in presence of BPL
Klebsiella pneumoniae [6] = experiment: Antibacterial activity against KPC-2 producing Klebsiella pneumoniae isolate 212232 after 18 hrs by CLSI broth microdilution method; details: isolate 212232, 18 h
Escherichia coli [7] = experiment: Antibacterial activity against extended-spectrum beta-lactamase producing Escherichia coli isolate 212648 after 18 hrs by CLSI broth microdilution method; details: isolate 212648, 18 h
Escherichia coli [8] = experiment: Antibacterial activity against extended-spectrum beta-lactamase producing Escherichia coli isolate 209285 after 18 hrs by CLSI broth microdilution method; details: isolate 209285, 18 h
Klebsiella pneumoniae [9] = experiment: Antibacterial activity against KPC-2 producing Klebsiella pneumoniae isolate 209735 after 18 hrs in presence of BPL by CLSI broth microdilution method; details: isolate 209735, 18 h; procedure, shortened: as §1
Escherichia coli [10] = experiment: Selectivity index, ratio of MIC for against Escherichia coli isolate 210737 to MIC for Escherichia coli isolate 210737 in presence of BPL
Pseudomonas aeruginosa [11] = experiment: Antibacterial activity against IMP-4 producing Pseudomonas aeruginosa isolate 209321 after 18 hrs by CLSI broth microdilution method; details: isolate 209321, 18 h
Escherichia coli [12] = experiment: Selectivity index, ratio of MIC for against extended-spectrum beta-lactamase producing Escherichia coli isolate 106342 to MIC for extended-spectrum beta-lactamase producing Escherichia coli isolate 106342 in presence of BPL
Klebsiella pneumoniae [13] = experiment: Antibacterial activity against KPC-2 producing Klebsiella pneumoniae isolate 212423 after 18 hrs by CLSI broth microdilution method; details: isolate 212423, 18 h
Klebsiella pneumoniae [14] = experiment: Antibacterial activity against KPC-2 producing Klebsiella pneumoniae isolate 212423 after 18 hrs in presence of BPL by CLSI broth microdilution method; details: isolate 212423, 18 h; procedure, shortened: as §1
Pseudomonas aeruginosa [15] = experiment: Antibacterial activity against IMP-4 producing Pseudomonas aeruginosa isolate 212886 after 18 hrs in presence of BPL by CLSI broth microdilution method; details: isolate 212886, 18 h; procedure, shortened: as §1
Escherichia coli [16] = experiment: Selectivity index, ratio of MIC for against extended-spectrum beta-lactamase producing Escherichia coli isolate 209285 to MIC for extended-spectrum beta-lactamase producing Escherichia coli isolate 209285 in presence of BPL
Klebsiella pneumoniae [17] = experiment: Antibacterial activity against KPC-2 producing Klebsiella pneumoniae isolate 209735 after 18 hrs by CLSI broth microdilution method; details: isolate 209735, 18 h
Pseudomonas aeruginosa [18] = experiment: Selectivity index, ratio of MIC for against IMP-4 producing Pseudomonas aeruginosa isolate 209471 to MIC for against IMP-4 producing Pseudomonas aeruginosa isolate 209471 in presence of BPL
Klebsiella pneumoniae [19] = experiment: Selectivity index, ratio of MIC for against KPC-2 producing Klebsiella pneumoniae isolate 212232 to MIC for against KPC-2 producing Klebsiella pneumoniae isolate 212232 in presence of BPL
Klebsiella pneumoniae [20] = experiment: Antibacterial activity against KPC-2 producing Klebsiella pneumoniae isolate 209632 after 18 hrs in presence of BPL by CLSI broth microdilution method; details: isolate 209632, 18 h; procedure, shortened: as §1
Escherichia coli [21] = experiment: Antibacterial activity against extended-spectrum beta-lactamase producing Escherichia coli isolate 212648 after 18 hrs in presence of BPL by CLSI broth microdilution method; details: isolate 212648, 18 h; procedure, shortened: as §1
Escherichia coli [22] = experiment: Antibacterial activity against Escherichia coli isolate 210737 after 18 hrs by CLSI broth microdilution method; details: isolate 210737, 18 h
Escherichia coli [23] = experiment: Antibacterial activity against extended-spectrum beta-lactamase producing Escherichia coli isolate 106342 after 18 hrs by CLSI broth microdilution method; details: isolate 106342, 18 h
Klebsiella pneumoniae [24] = experiment: Antibacterial activity against KPC-2 producing Klebsiella pneumoniae isolate 209632 after 18 hrs by CLSI broth microdilution method; details: isolate 209632, 18 h
Pseudomonas aeruginosa [25] = experiment: Antibacterial activity against IMP-4 producing Pseudomonas aeruginosa isolate 208247 after 18 hrs by CLSI broth microdilution method; details: isolate 208247, 18 h
Escherichia coli [26] = experiment: Antibacterial activity against extended-spectrum beta-lactamase producing Escherichia coli isolate 106342 after 18 hrs in presence of BPL by CLSI broth microdilution method; details: isolate 106342, 18 h; procedure, shortened: as §1
Klebsiella pneumoniae [27] = experiment: Antibacterial activity against KPC-2 producing Klebsiella pneumoniae isolate 212229 after 18 hrs by CLSI broth microdilution method; details: isolate 212229, 18 h
Pseudomonas aeruginosa [28] = experiment: Selectivity index, ratio of MIC for against IMP-4 producing Pseudomonas aeruginosa isolate 209321 to MIC for against IMP-4 producing Pseudomonas aeruginosa isolate 209321 in presence of BPL
Pseudomonas aeruginosa [29] = experiment: Selectivity index, ratio of MIC for against IMP-4 producing Pseudomonas aeruginosa isolate 208247 to MIC for against IMP-4 producing Pseudomonas aeruginosa isolate 208247 in presence of BPL
Escherichia coli [30] = experiment: Antibacterial activity against extended-spectrum beta-lactamase producing Escherichia coli isolate 208687 after 18 hrs in presence of BPL by CLSI broth microdilution method; details: isolate 208687, 18 h; procedure, shortened: as §1
Klebsiella pneumoniae [31] = experiment: Antibacterial activity against KPC-2 producing Klebsiella pneumoniae isolate 212229 after 18 hrs in presence of BPL by CLSI broth microdilution method; details: isolate 212229, 18 h; procedure, shortened: as §1
Klebsiella pneumoniae [32] = experiment: Selectivity index, ratio of MIC for against KPC-2 producing Klebsiella pneumoniae isolate 209632 to MIC for against KPC-2 producing Klebsiella pneumoniae isolate 209632 in presence of BPL
Klebsiella pneumoniae [33] = experiment: Selectivity index, ratio of MIC for against KPC-2 producing Klebsiella pneumoniae isolate 212229 to MIC for against KPC-2 producing Klebsiella pneumoniae isolate 212229 in presence of BPL
Pseudomonas aeruginosa [34] = experiment: Selectivity index, ratio of MIC for against IMP-4 producing Pseudomonas aeruginosa isolate 207272 to MIC for against IMP-4 producing Pseudomonas aeruginosa isolate 207272 in presence of BPL
Pseudomonas aeruginosa [35] = experiment: Antibacterial activity against IMP-4 producing Pseudomonas aeruginosa isolate 209471 after 18 hrs in presence of BPL by CLSI broth microdilution method; details: isolate 209471, 18 h; procedure, shortened: as §1
Escherichia coli [36] = experiment: Selectivity index, ratio of MIC for against extended-spectrum beta-lactamase producing Escherichia coli isolate 208687 to MIC for extended-spectrum beta-lactamase producing Escherichia coli isolate 208687 in presence of BPL
Pseudomonas aeruginosa [37] = experiment: Antibacterial activity against IMP-4 producing Pseudomonas aeruginosa isolate 212886 after 18 hrs by CLSI broth microdilution method; details: isolate 212886, 18 h
Escherichia coli [38] = experiment: Selectivity index, ratio of MIC for against extended-spectrum beta-lactamase producing Escherichia coli isolate 212648 to MIC for extended-spectrum beta-lactamase producing Escherichia coli isolate 212648 in presence of BPL
Pseudomonas aeruginosa [39] = experiment: Antibacterial activity against IMP-4 producing Pseudomonas aeruginosa isolate 209321 after 18 hrs in presence of BPL by CLSI broth microdilution method; details: isolate 209321, 18 h; procedure, shortened: as §1
Escherichia coli [40] = experiment: Antibacterial activity against extended-spectrum beta-lactamase producing Escherichia coli isolate 209285 after 18 hrs in presence of BPL by CLSI broth microdilution method; details: isolate 209285, 18 h; procedure, shortened: as §1
Pseudomonas aeruginosa [41] = experiment: Antibacterial activity against IMP-4 producing Pseudomonas aeruginosa isolate 209471 after 18 hrs by CLSI broth microdilution method; details: isolate 209471, 18 h
Pseudomonas aeruginosa [42] = experiment: Selectivity index, ratio of MIC for against IMP-4 producing Pseudomonas aeruginosa isolate 212886 to MIC for against IMP-4 producing Pseudomonas aeruginosa isolate 212886 in presence of BPL
Pseudomonas aeruginosa [43] = experiment: Antibacterial activity against IMP-4 producing Pseudomonas aeruginosa isolate 207272 after 18 hrs in presence of BPL by CLSI broth microdilution method; details: isolate 207272, 18 h; procedure, shortened: as §1
Klebsiella pneumoniae [44] = experiment: Selectivity index, ratio of MIC for against KPC-2 producing Klebsiella pneumoniae isolate 209735 to MIC for against KPC-2 producing Klebsiella pneumoniae isolate 209735 in presence of BPL
Pseudomonas aeruginosa [45] = experiment: Antibacterial activity against IMP-4 producing Pseudomonas aeruginosa isolate 208247 after 18 hrs in presence of BPL by CLSI broth microdilution method; details: isolate 208247, 18 h; procedure, shortened: as §1

CC(C)C(O/N=C(\C(=O)N[C@@H]1C(=O)N(S(=O)(=O)O)[C@@H]1COS(=O)(=O)O)c1csc(N)n1)c1cc(=O)c(O)cn1O (stereo not given in full)
MIC (Escherichia coli [1]): 2 µg/mL | MIC (Escherichia coli [2]): 8 µg/mL (≈ 12.8 µM) | MIC (Pseudomonas aeruginosa [3]): 32 µg/mL (≈ 51.1 µM) | MIC (Klebsiella pneumoniae [4]): 0.125 µg/mL | Selectivity Index (Klebsiella pneumoniae [5]): 4 | MIC (Klebsiella pneumoniae [6]): 2 µg/mL (≈ 3.19 µM) | MIC (Escherichia coli [7]): 8 µg/mL (≈ 12.8 µM) | MIC (Escherichia coli [8]): 8 µg/mL (≈ 12.8 µM) | MIC (Klebsiella pneumoniae [9]): 0.25 µg/mL | Selectivity Index (Escherichia coli [10]): 1 | MIC (Pseudomonas aeruginosa [11]): 32 µg/mL (≈ 51.1 µM) | Selectivity Index (Escherichia coli [12]): 2 | MIC (Klebsiella pneumoniae [13]): 2 µg/mL (≈ 3.19 µM) | MIC (Klebsiella pneumoniae [14]): 0.5 µg/mL | MIC (Pseudomonas aeruginosa [15]): 32 µg/mL | Selectivity Index (Escherichia coli [16]): 2 | MIC (Klebsiella pneumoniae [17]): 2 µg/mL (≈ 3.19 µM) | Selectivity Index (Pseudomonas aeruginosa [18]): 1 | Selectivity Index (Klebsiella pneumoniae [19]): 16 | MIC (Klebsiella pneumoniae [20]): 0.125 µg/mL | MIC (Escherichia coli [21]): 2 µg/mL | MIC (Escherichia coli [22]): 2 µg/mL (≈ 3.19 µM) | MIC (Escherichia coli [23]): 8 µg/mL (≈ 12.8 µM) | MIC (Klebsiella pneumoniae [24]): 0.5 µg/mL (≈ 0.798 µM) | MIC (Pseudomonas aeruginosa [25]): 32 µg/mL (≈ 51.1 µM) | MIC (Escherichia coli [26]): 4 µg/mL | MIC (Klebsiella pneumoniae [27]): 1 µg/mL (≈ 1.6 µM) | Selectivity Index (Pseudomonas aeruginosa [28]): 1 | Selectivity Index (Pseudomonas aeruginosa [29]): 1 | MIC (Escherichia coli [30]): 2 µg/mL | MIC (Klebsiella pneumoniae [31]): 0.25 µg/mL | Selectivity Index (Klebsiella pneumoniae [32]): 4 | Selectivity Index (Klebsiella pneumoniae [33]): 4 | Selectivity Index (Pseudomonas aeruginosa [34]): 1 | MIC (Pseudomonas aeruginosa [35]): 32 µg/mL | Selectivity Index (Escherichia coli [36]): 4 | MIC (Pseudomonas aeruginosa [37]): > 64 µg/mL | Selectivity Index (Escherichia coli [38]): 4 | MIC (Pseudomonas aeruginosa [39]): 32 µg/mL | MIC (Escherichia coli [40]): 4 µg/mL | MIC (Pseudomonas aeruginosa [41]): 32 µg/mL (≈ 51.1 µM) | Selectivity Index (Pseudomonas aeruginosa [42]): >2 | MIC (Pseudomonas aeruginosa [43]): 32 µg/mL | Selectivity Index (Klebsiella pneumoniae [44]): 8 | MIC (Pseudomonas aeruginosa [45]): 32 µg/mL
